Test results published in article PMC6054565 (ACS chemical biology, 2018).

Assays:
Test in all cases: chemiluminescence
Type in all cases: binding
TcYcgR = conditions: read-out: KD^a; 50 nM protein; 50 mM HEPES pH 7.2, 100 mM KCl, 10 mM DTT, 0.1% BSA; 28 °C
How it was run: (§1)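 Purified from E. coli co-expressing the c-di-GMP phosphodiesterase PdeH. Biosensor (YcgR domain inserted at the 91/92 site of split RLuc8) at 50 nM with c-di-GMP in 100 µL, equilibrated ≥10 min at 28 °C. Injected 20 µL of 60 µM coelenterazine-h in 50 mM HEPES pH 7.2, 100 mM KCl, 300 mM ascorbate. Total luminescence integrated 10 s after a 3 s delay.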

TbYcgR = conditions: read-out: KD^a; 50 nM protein; 50 mM HEPES pH 7.2, 100 mM KCl, 10 mM DTT, 0.1% BSA; 28 °C
How it was run: as §1

EcYcgR = biological target: T1, EcYcgR (Escherichia coli, UniProt P76010)
T1 sequence (P76010 1-244): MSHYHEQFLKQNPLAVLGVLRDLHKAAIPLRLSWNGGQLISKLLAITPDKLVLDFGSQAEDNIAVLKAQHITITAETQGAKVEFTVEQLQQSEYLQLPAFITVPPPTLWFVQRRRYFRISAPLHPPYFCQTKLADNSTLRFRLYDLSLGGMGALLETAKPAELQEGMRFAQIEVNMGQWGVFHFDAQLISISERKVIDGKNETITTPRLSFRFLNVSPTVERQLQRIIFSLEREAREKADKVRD
How it was run: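 Then 20 µL of 60 µM coelenterazine-h (in HEPES/KCl/300 mM ascorbate, equilibrated at RT for at least 30 min) was injected. Total luminescence was integrated for 10 s after a 3 s delay at 28 °C.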

TmYcgR = conditions: read-out: KD^a; 50 nM protein; 50 mM HEPES pH 7.2, 100 mM KCl, 10 mM DTT, 0.1% BSA; 28 °C
How it was run: as §1

ToYcgR = conditions: read-out: KD^a; 50 nM protein; 50 mM HEPES pH 7.2, 100 mM KCl, 10 mM DTT, 0.1% BSA; 28 °C
How it was run: as §1

BtYcgR = conditions: read-out: KD^a; 50 nM protein; 50 mM HEPES pH 7.2, 100 mM KCl, 10 mM DTT, 0.1% BSA; 28 °C
How it was run: as §1

TuYcgR = conditions: read-out: KD^a; 50 nM protein; 50 mM HEPES pH 7.2, 100 mM KCl, 10 mM DTT, 0.1% BSA; 28 °C
How it was run: as §1

CpYcgR = conditions: read-out: KD^a; 50 nM protein; 50 mM HEPES pH 7.2, 100 mM KCl, 10 mM DTT, 0.1% BSA; 28 °C
How it was run: as §1

PtYcgR = conditions: read-out: KD^a; 50 nM protein; 50 mM HEPES pH 7.2, 100 mM KCl, 10 mM DTT, 0.1% BSA; 28 °C
How it was run: as §1

CbYcgR = conditions: read-out: KD^a; 50 nM protein; 50 mM HEPES pH 7.2, 100 mM KCl, 10 mM DTT, 0.1% BSA; 28 °C
How it was run: as §1

BvYcgR = conditions: read-out: KD^a; 50 nM protein; 50 mM HEPES pH 7.2, 100 mM KCl, 10 mM DTT, 0.1% BSA; 28 °C
How it was run: as §1

DnYcgR = conditions: read-out: KD^a; 50 nM protein; 50 mM HEPES pH 7.2, 100 mM KCl, 10 mM DTT, 0.1% BSA; 28 °C
How it was run: as §1

Structure (SMILES): Nc1nc2c(ncn2[C@@H]2O[C@@H]3COP(=O)(O)O[C@H]4[C@@H](O)[C@H](n5cnc6c(=O)[nH]c(N)nc65)O[C@@H]4COP(=O)(O)O[C@H]3[C@H]2O)c(=O)[nH]1 [c-di-GMP]
- Kd (TcYcgR): 59 ± 2 nM
- Kd (TbYcgR): < 50 nM
- Kd (EcYcgR): 354 ± 18 nM
- Kd (TmYcgR): < 50 nM
- Kd (ToYcgR): 379 ± 23 nM
- Kd (BtYcgR): 286 ± 17 nM
- Kd (TuYcgR): < 50 nM
- Kd (CpYcgR): < 50 nM
- Kd (PtYcgR): < 50 nM
- Kd (CbYcgR): < 50 nM
- Kd (BvYcgR): 105 ± 2 nM
- Kd (DnYcgR): 303 ± 15 nM
